# NPY Y1 blocker: NPY-Y1 receptor antagonists, primary screen, cell-based. Neuropeptide Y receptor type 1 (Homo sapiens), P25929. HEK293-CNG Y1 cells, membrane potential fluorescence; NPY at EC95, then isoproterenol. inhibition, % at 3.6 µM. 1% of 200,000 active. AID 1040, 2008;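 active means inhibition above the campaign mean inhibition of all tested compounds plus 3 SD, cut at about 20% in these data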
#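 material = HEK293 cells with Y1 receptor plus CNG channel | also added = NPY 25 nM then isoproterenol 1 µM plus Ro 20-1724 25 µM | schedule = dye 3 h, compound 60 min room temperature, stimulation 45 min | measured by = membrane potential fluorescence | benchmarks = high control isoproterenol alone, low control NPY with isoproterenol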
# S1P4 ag: S1P4 receptor agonists, primary screen, cell-based | S1P4-expressing cell line, agonist reporter assay | activation, % at 4.98 µM | 0.35% of 220,000 active | AID 1509, 2009; in the data active means activation above about 11%
# Target sequence (O95977 whole entry, looked up): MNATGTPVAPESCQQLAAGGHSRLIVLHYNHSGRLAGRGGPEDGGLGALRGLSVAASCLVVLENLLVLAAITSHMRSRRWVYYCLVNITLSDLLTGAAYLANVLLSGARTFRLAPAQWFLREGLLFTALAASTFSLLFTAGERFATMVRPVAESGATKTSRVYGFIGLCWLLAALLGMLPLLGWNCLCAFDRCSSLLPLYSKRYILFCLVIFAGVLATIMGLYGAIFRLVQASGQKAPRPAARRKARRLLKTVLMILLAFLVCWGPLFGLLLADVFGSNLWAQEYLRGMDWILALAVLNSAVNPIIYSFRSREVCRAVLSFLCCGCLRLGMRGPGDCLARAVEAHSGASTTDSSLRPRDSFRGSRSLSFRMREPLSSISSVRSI
# S1P4 antagonist: S1P4 receptor antagonists, primary screen, cell-based; Sphingosine 1-phosphate receptor 4 (Homo sapiens), O95977; S1P4-expressing cells, antagonist mode, reporter read-out; inhibition, % at 4.98 µM; 0.26% of 220,000 active; AID 1510, 2009; in the data active means inhibition above about 29%
# NPY1 pot ag: NPY-Y1 receptor potentiators or agonists, primary screen, cell-based; Neuropeptide Y receptor type 1 (Homo sapiens), P25929; NPY-Y1 expressing cells, potentiator/agonist activation; activation, % at 3.6 µM; 0.37% of 220,000 active; in the data active means activation above about 33%, passing the limit was not always enough;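 further: cells stimulated with NPY at EC10 then isoproterenol at EC100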
# NPY-Y2 antag: NPY-Y2 receptor antagonists, primary screen, cell-based. Neuropeptide Y receptor type 2 (Homo sapiens), P49146. NPY-Y2 expressing cells, antagonist mode. inhibition, % at 2.7 µM. 0.99% of 140,000 active
# NPY2 pot ag: NPY-Y2 potentiators or agonists, primary screen, cell-based; Neuropeptide Y receptor type 2 (Homo sapiens), P49146; AID 1359, 2008; activation, % at 3.6 µM; 0.45% of 220,000 active; cells expressing NPY-Y2, potentiator/agonist read-out; in the data active means activation above about 27%;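 further: cells stimulated with NPY near EC25 plus isoproterenol at EC100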
# NPY1 antag conf: NPY-Y1 receptor antagonists, retest of hits, confirmation, HEK293-CNG cells, membrane potential fluorescence, triplicate; shares compounds with NPY Y1 blocker; cAMP; NPY challenge against isoproterenol-raised cAMP; inhibition, % at 3.6 µM; 21% of 1,200 active; AID 1254, 2008; in the data active means inhibition above about 20%
# NPY2 antag ctr: NPY-Y2 receptor antagonists, selectivity check, confirmation, counter-screen for NPY-Y1 antagonist project, HEK293-CNG cells, membrane potential fluorescence, triplicate. inhibition, % at 3.6 µM. AID 1255, 2008. 28% of 1,200 active. antagonism; cells given NPY, then isoproterenol. shares compounds with NPY Y1 blocker
# Hits are given with their value; 0 = inactive; - = not tested or not shown; ! = not confirmed by another sample. This is a sample that favours compounds with a hit; in the whole collection about 2.4% have one here. Unless noted, no stated cut-off is given here; in the data, active means inhibition above about 17%; inactive means the rest.
SMILES,NPY Y1 blocker,S1P4 ag,S1P4 antagonist,NPY1 pot ag,NPY-Y2 antag,NPY2 pot ag,NPY1 antag conf,NPY2 antag ctr
Cc1c([N+](=O)[O-])c(C(=O)N2CCCC2)nn1C,0,0,0,0,0,0,-,-
Cc1ccc(Nc2nc(N/N=C\c3ccc4c(c3)OCO4)nc(N3CCOCC3)n2)cc1,0,0,0,0,-,0,-,-
Clc1ccc(CNc2nc(CN3CCOCC3)nc3scc(-c4ccccc4)c23)cc1,22.3,0,0,0,0,0,21.7,18.2
Cc1nc(SCc2ccc(OCCC(C)C)cc2)n[nH]1,0,0,0,0,-,0,-,-
CN1CCN(CCCNC(=O)c2ccc(/C=C3/Sc4ccccc4N(Cc4cccc(Cl)c4)C3=O)cc2)CC1,0,0,0,0,-,0,-,-
Cc1ccc(-c2noc(COc3ccccc3C)n2)cc1,22.3,0,0,0,0,0,0,0
COc1ccc(OC)c(-n2c(-c3cc(-c4ccccc4)n[nH]3)n[nH]c2=S)c1,0,0,0,0,0,0,-,-
Cc1ccc(C(=O)N/C(=C\c2ccccc2)C(=O)NCC2CCCO2)cc1 (configuration not stated),0,0,0,0,0,0,-,-
COc1cc(/C=N/NC(=O)C(Cc2c[nH]c3ccccc23)NC(=O)OCC(C)C)cc([N+](=O)[O-])c1O (configuration not stated),0,0,0,0,0,0,-,-
COC(=O)c1ccc(C(=O)OC)c(NC(=S)N2CCOCC2)c1,0,0,0,0,-,0,-,-
CCOC(=O)C1(Cc2ccccc2)CCN(Cc2cccn2-c2nccs2)CC1,29,0,0,0,-,0,0,22
COc1cc(C(=O)N/N=C/c2sccc2C)cc(OC)c1OC,50.2,0,0,0,-,0,0,0
Cc1ccc(Cc2cnc(NC(=O)/C(C#N)=C/c3ccc(-c4ccccc4[N+](=O)[O-])o3)s2)cc1,27,0,0,0,0,0,50,46
COc1ccc(Oc2c(-c3ccc(O)cc3O)n[nH]c2C)cc1,82.9,0,0,0,0,0,34.8,0
CCCCC(=O)N/N=C/c1ccc(-c2ccc([N+](=O)[O-])cc2)o1,0,0,0,0,-,0,-,-
Cc1ccc(S(=O)(=O)N(C)C)cc1NC(=O)C1CCCCC1,-,0,0,0,-,0,-,-
O=C(COc1ccc2ccccc2c1)NCCc1ccc2c(c1)OCCO2,25,0,0,0,0,0,0,0
c1ccc(-c2cc3c(-n4cccc4)ncnc3o2)cc1,21,0,0,0,0,0,0,0
COCCNc1nc2nonc2nc1N(C)Cc1cccc2cnccc12,27,0,0,0,-,0,0,0
COc1cc(C2C(C#N)=C(N)Oc3cc4c(cc32)OCO4)cc(OC)c1OC (configuration not stated),22,0,0,0,-,0,0,0
COc1nc(NCCN2CCOCC2)nc(Nc2ccccc2)n1,0,0,0,0,0,0,-,-
COc1ccccc1OCCOCCOc1c(C)cc(C)cc1Br,24,0,0,0,0,0,0,0
CCCCNC(=O)c1onc(CCl)c1C(=O)OC,0,0,0,0,0,0,-,-
Cc1ccccc1-c1nnn(CC(=O)Nc2ccc3c(c2)OCO3)n1,0,0,0,0,-,0,-,-
COc1cc(Cn2c(-c3nonc3N)nc3ccccc32)ccc1C,29.8,0,0,0,0,0,0,24.4
SMILES,NPY Y1 blocker,S1P4 ag,S1P4 antagonist,NPY1 pot ag,NPY-Y2 antag,NPY2 pot ag,NPY1 antag conf,NPY2 antag ctr
Cc1ccc(C(=O)CSc2nnc(COc3cccc(C)c3)o2)cc1,21,0,0,0,0,0,0,0
CCCCc1nc2ccccc2c(NC(=O)CNC(C)(C)C)c1CCC,0,0,0,0,0,0,-,-
COc1ccc(C(=O)n2c(-c3ccco3)nc3ccccc32)cc1,23,0,0,0,0,0,0,0
Cc1cc(-c2ccccc2)nc(Oc2ccc(C(C)(C)C)cc2)c1S(C)(=O)=O,23.4,0,0,0,0,0,0,0
COc1cc(C(=O)NC(CCSC)C(=O)OCC(=O)C(C)(C)C)cc(OC)c1OC (configuration not stated),0,0,0,0,-,0,-,-
COC(=O)c1ccc(NS(=O)(=O)c2ccccc2)o1,0,0,0,0,-,0,-,-
Oc1csc(Cc2nc(-c3ccccc3F)cs2)n1,0,0,0,0,-,0,-,-
Cc1[nH]n(-c2ccccc2)c(=O)c1/C=N/O,57.6,0,0,0,0,0,0,0
N#CC(/C(=N/S(=O)(=O)c1cccs1)c1ccccc1)c1nc2ccccc2[nH]1 (configuration not stated),22.6,0,0,0,0,0,21.0,25.6
O=C(c1ccco1)N1CCN(C(c2ccc(Cl)cc2)c2nnnn2Cc2ccccc2)CC1 (configuration not stated),21.1,0,0,0,0,0,0,0
O=C(c1ccc(COc2ccccc2Br)cc1)N1CCCCCC1,0,0,0,0,-,0,-,-
Fc1ccccc1CSc1nnc(-c2ccccc2)o1,29.1,0,0,0,0,0,0,0
CCCN(CC(=O)Nc1cc(Cl)cc(Cl)c1)CC(=O)Nc1ccc(F)c(F)c1F,0,0,0,0,0,0,-,-
O=C(O)c1ccc(N/N=C/c2ccc(-c3cc(Cl)ccc3Cl)o2)cc1,-,0,0,0,-,0,-,-
Cc1ccc(C(=O)N2CCN(c3ccc(NC(=S)NC(=O)c4cccs4)cc3)CC2)cc1,0,0,0,0,-,0,-,-
CCOC(=O)Cc1nc2cc(Cl)ccc2o1,0,0,0,0,-,0,-,-
COc1cc2c(cc1NC(=O)c1ccc(C(C)(C)C)cc1)CCCC2,32,0,0,0,0,0,0,45
CCOC(=O)Cn1c(=O)oc2cc(S(=O)(=O)NCc3ccccn3)ccc21,0,0,0,0,0,0,-,-
N/C(=N\OC(=O)Cc1cccs1)c1ccc([N+](=O)[O-])cc1,24,0,0,0,0,0,0,0
CC(C)CCNc1nc(-c2ccco2)c2c(c1C#N)CCCC2,22.2,0,0,0,0,0,0,0
Cc1nc(-c2cc(C#N)c(=O)[nH]c2C)cs1,-,0,0,0,-,0,-,-
Cc1cc(C)n(CC(=O)N2CCCC(C(=O)c3cccc(OC(C)C)c3)C2)n1 (configuration not stated),0,0,0,0,-,0,-,-
COc1cccc(OCC(=O)Nc2ccccc2-c2ccccc2)c1,24,0,0,0,-,0,0,0

# Source: PubChem BioAssay (The Scripps Research Institute Molecular Screening Center)
